Source: PubChem BioAssay (Broad Institute)
Sampled rows, rich in hits. Any-hit rate of the full collection: about 2.9%.
PglD inh = blocks C. jejuni PglD acetyltransferase activity; purified PglD enzyme, DTNB colorimetric CoA detection; inhibition, % at 12.5 µM; 360,000 compounds, 0.098% hits; AID 602405; in the data active means inhibition above about 16%, passing the limit was not always enough; inconclusive means no clear call, values can overlap the other calls
FGF22 binding = shifts melting point of recombinant human FGF22; Q9HCT0; activity (Tm shift, normalised), % at 9.99 µM; AID 651658; 340,000 compounds, 1.5% hits; recombinant FGF22 thermal shift, SYPRO orange fluorescence; percent of sucrose octasulfate shift, DMSO zero;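 active means mean Tm shift, scaled 0 neutral to 100 positive control, at about 1.3% or above, every replicate too, limit read from the data; inconclusive means no clear call, values can overlap the other calls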
Target sequence (Q9HCT0 whole entry, looked up): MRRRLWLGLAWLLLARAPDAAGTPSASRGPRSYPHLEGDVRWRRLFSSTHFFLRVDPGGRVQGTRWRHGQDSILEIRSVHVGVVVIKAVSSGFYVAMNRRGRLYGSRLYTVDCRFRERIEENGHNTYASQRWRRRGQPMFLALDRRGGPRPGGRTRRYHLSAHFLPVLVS
Vif inh = HIV Vif inhibition | inhibition, % at 7.49 µM | 340,000 compounds, 0.35% hits | HEK293T cells, Vif self-association by quenched fluorescence, imaging, 24 h | AID 602346; in the data active means inhibition above about 50%, passing the limit was not always enough; inconclusive means no clear call, values can overlap the other calls; inactive means below about 31%
Cneo AK release = causes C. neoformans cell lysis. adenylate kinase release luminescence, 4 h; normalised: neutral wells 0, clomiphene wells 100. lysis activity, % at 15 µM. 360,000 compounds, 0.2% hits. AID 651654;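 active means mean lysis activity across replicates of at least 80%, whatever share of replicates individually reach that level; inactive means mean lysis activity below 80%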
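Assay system: C. neoformans cells. Amount: yeast cell density of 5 × 10^6 cells/mL. Technique: AK luminescence. Buffer or medium: YPD. Times: static 4 h at 37 °C with compound, 1 h detection. Dosing: single-point compound dose. Read-out: lysis from increased AK signal.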
PGC1a acetyl inh = lowers PGC1a acetylation signal in U2OS cells. AlphaScreen anti-acetyl-lysine; with virally co-expressed GCN5 acetyltransferase. 350,000 compounds, 0.17% hits. inhibition, % at 15.6 µM;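 active means every replicate shows inhibition of at least 40%; inconclusive means mean inhibition at least 40% but some replicate below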;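 further: 0% = neutral control wells and 100% = positive control wells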
Ecoli rRNA inh = selective bacterial rRNA inhibition in E. coli; 350,000 compounds, 1.6% hits; GFP signal change (wild-type ribosome), % (concentration not given with the values); AID 720706; E. coli WT GFP vs humanized-ribosome RFP mutants, fluorescence, 24 h; active compounds read low; DMSO median 0, no signal -100;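 active means significant combined selectivity score with lowered wild-type GFP, culture density cut under 30%, mutant RFP and density less affected; inactive means any of these conditions unmet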
* hit, by the source's call; ? = inconclusive; · = no result given.

SMILES	PglD inh	FGF22 binding	Vif inh	Cneo AK release	PGC1a acetyl inh	Ecoli rRNA inh
O=S(=O)(c1cccc2ccccc12)N1CCCCC1	-2	0	-6	-1	-3	-17
Cc1ccc(CNS(=O)(=O)c2ccccc2[N+](=O)[O-])cc1	·	44*	-3	·	·	-7
CCN(c1ccc(OC)cc1)S(=O)(=O)c1cc(-c2cc(C)no2)ccc1C(C)C	·	0	0	·	-24	-3
COc1cc(/C=C/C(=O)OCC(=O)N(C)Cc2ccccc2)cc(OC)c1OC	-3	0	8	-3	·	-2
Cc1cccc(NC(=O)COc2ccc(/C=C\c3[nH]c(=O)[nH]c(=O)c3[N+](=O)[O-])cc2)c1	·	44*	-2	·	3	18
C[C@@H]1CN([C@@H](C)CO)C(=O)c2cc(NC(=O)Cc3cn(C)c4ccccc34)ccc2O[C@H]1CN(C)Cc1ccncc1	4	0	·	56	12	-3
Cn1c(=O)c2cc(NC(=O)NCc3ccc(Cl)cc3Cl)ccc2n1Cc1ccc(F)cc1	6	45*	-7	0	-7	3
CC(=O)c1cccc(NC(=O)c2ccc(N(C)S(=O)(=O)c3ccc(C)cc3)cc2)c1	1	0	-11	-2	·	-24*
CC=Cc1ccc2n(c1=O)C[C@@H]1[C@@H](CO)[C@H](C(=O)N3CCOCC3)[C@H]2N1CC1CC1 (mixture of isomers)	-1	0	·	-2	·	2
C[C@@H]1CN([C@H](C)CO)C(=O)CCCn2cc(nn2)CO[C@@H]1CN(C)S(=O)(=O)c1ccc(Cl)cc1	2	0	·	5	-8	-1
Cc1cc(NC(=O)c2noc3c2CCc2ccccc2-3)no1	-1	0	8	0	7	-4
CCOc1ccc(C2NC(=O)Cc3cc(OC)c(OC)cc32)cc1 (configuration not stated)	-6	0	-1	0	7	6
C[C@@H]1CN([C@@H](C)CO)C(=O)c2cc(NC(=O)Cc3ccccc3)ccc2O[C@@H](C)CCCCO[C@H]1CN(C)Cc1ccncc1	·	·	·	·	-6	0
CO[C@@H]1CN(C)C(=O)c2ccc(NC(=O)Nc3ccccc3)cc2OC[C@H](C)N(C(C)=O)C[C@@H]1C	-3	0	·	4	·	-3
O=c1[nH]c2ccccc2nc1/C=C/c1ccc(F)cc1	-4	43*	0	-6	1	11
O=C(c1ccccc1)N1N=C(C(F)(F)F)CC1(O)c1ccccc1 (configuration not stated)	-2	0	-1	0	0	-12
COc1ccc(NC(=O)Nc2cccc3c2O[C@@H](CN(C)S(=O)(=O)c2ccc(Cl)cc2)[C@@H](C)CN([C@@H](C)CO)C3=O)cc1	2	0	·	-4	2	-4
COc1cccc(Oc2ccc(N/C=C/C(=O)C(C)(C)C)cc2)c1	4	44*	1	4	-3	-5
CCc1nc2ccc(C(=O)N3CCN(CC)CC3)cc2nc1CC	-1	43*	3	1	3	31
Cc1cc2nc(/C=C/c3cccnc3)[nH]c2cc1C	0	0	-1	-9	67*	-28*
O=C(COC(=O)Cc1ccc(Br)cc1)NC1CCCC1	1	43*	18	-13	-8	-5
C[C@@H]1CN([C@@H](C)CO)C(=O)c2cc(NC(=O)Nc3cccc4ccccc34)ccc2O[C@@H](C)CCCCO[C@H]1CN(C)Cc1ccc2c(c1)OCO2	1	-1	·	-1	-5	-4
COc1ccc(-c2ccc([C@@H]3[C@@H](CO)N4C(=O)CNC[C@@H]34)cc2)cc1	·	·	·	·	4	1
O=C(Nc1cccc(O)c1)c1ccc([N+](=O)[O-])cc1Cl	-2	43*	0	-8	·	10
CCCC(=O)Oc1ccc(N(C(=O)CCC)S(=O)(=O)c2cccs2)cc1	·	43*	-2	·	-1	-3
SMILES	PglD inh	FGF22 binding	Vif inh	Cneo AK release	PGC1a acetyl inh	Ecoli rRNA inh
COc1ccc(NC(=O)N2C[C@@H](O)COC[C@H]3O[C@H](CC(=O)N4CCN(C)CC4)CC[C@@H]32)cc1	-1	0	·	3	9	2
Cc1oc(-c2cc(F)ccc2F)nc1CN1CCN(C)C(=O)[C@@H]1C	·	43*	-5	·	·	14
CNC[C@H]1Oc2ccc(NC(=O)NC3CCCCC3)cc2CC(=O)N([C@@H](C)CO)C[C@H]1C	4	0	·	4	3	6
c1ccc(-c2nc3cccnc3nc2-c2ccccc2)cc1	·	0	3	·	·	-24*
Cc1ccc(C(=O)N/C(=C\c2cccs2)C(=O)NC2CCCCC2)cc1	-2	0	2	1	-9	-25*
Cc1oc(-c2cccc(Cl)c2)nc1CN(C)C1CCOC1 (configuration not stated)	·	0	15	·	·	7
NC(=O)c1cccc(-c2ccnc3c2CC(C(=O)NCc2ccco2)O3)c1 (configuration not stated)	0	0	-2	4	8	11
Cc1cc(OCC(C)C)ccc1/C(O)=C1/C(=O)C(=O)N(Cc2cccnc2)C1c1ccncc1 (configuration not stated)	2	·	54*	-2	·	·
O=C(O)c1cc(-n2nnnc2SCc2ccccc2F)ccc1Cl	·	43*	5	·	-7	5
CC(C)NC(=O)N(C)C[C@@H]1Oc2ncc(C#CC3CC3)cc2C(=O)N([C@@H](C)CO)C[C@@H]1C	0	0	·	3	-3	1
C[C@H](O)C#Cc1ccc2c(c1)O[C@H](CN(C)Cc1ccncc1)[C@H](C)CN([C@H](C)CO)S2(=O)=O	1	0	·	95*	7	-3
COC(=O)c1ccc(OCC(O)CN2C(=O)c3ccccc3S2(=O)=O)cc1 (configuration not stated)	·	43*	-5	·	-1	-12
CCS(=O)(=O)N1CC(=O)N2[C@H](CO)[C@H](c3ccc(-c4ccc(C)cc4)cc3)[C@@H]2C1	·	0	·	·	-19	4
COCC(=O)Nc1ccc2c(c1)C(=O)N(C)[C@@H]1CC[C@@H](CC(=O)Nc3ccccc3)O[C@H]1CO2	-1	0	·	-1	4	-3
CC1(C)COC2(OC1)C(=O)N(CN1CCOCC1)c1ccccc12	·	43*	-3	·	5	7
CC(=O)Nc1ccc(NC(=O)CSc2nnc(NC(=O)c3ccccc3F)s2)cc1	-4	1.9*	3	-6	3	-4
Cc1ccc(S(=O)(=O)Oc2ccccc2[N+](=O)[O-])cc1	1	43*	14	-2	-14	-19
C[C@@H]1CN([C@H](C)CO)C(=O)Cc2cc(NC(=O)Cn3cnnn3)ccc2O[C@H]1CN(C)C(=O)Nc1ccc(F)cc1	·	·	·	·	3	3
O=C(c1cccs1)C1CCCN(Cc2nc(Cc3ccccc3F)no2)C1 (configuration not stated)	·	43*	4	·	-2	-3
